Apaf-1 inh: inhibitors of human Apaf-1 apoptosome, primary screen, biochemical, DEVD-Rh110 fluorescence, uHTS | Apoptotic protease-activating factor 1 (Homo sapiens), O14727 | reconstituted apoptosome caspase-3 activity | inhibition, % at 20 µM | 330,000 compounds, 0.71% hits | AID 489030, 2010; active means inhibition of at least 40% at 20 µM;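 further: plate controls were DMSO wells for no effect and DEVD-CHO caspase inhibitor wells for full effect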
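detection = Rh110 fluorescence intensity | test system = biochemical Apaf-1 apoptosome reconstitution | also added = cytochrome c and DEVD-Rh110 substrate | schedule = 30 min plus 50 min, RT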
UBC13 inh: UBC13 polyubiquitin chain formation inhibitors, primary screen, biochemical, TR-FRET, uHTS | inhibition, % at 20 µM | 330,000 compounds, 0.47% hits | AID 485273, 2010; in the data active means inhibition above about 45%, passing the limit was not always enough
Target sequence (P61088 whole entry, looked up): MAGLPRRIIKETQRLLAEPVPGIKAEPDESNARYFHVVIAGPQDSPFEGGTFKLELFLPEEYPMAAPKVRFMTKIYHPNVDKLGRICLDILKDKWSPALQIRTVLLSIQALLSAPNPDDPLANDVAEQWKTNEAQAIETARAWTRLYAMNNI
PREPL inhibitor: PREPL enzyme inhibitors, primary screen, biochemical, fluorescence polarization; inhibition, % at 5.96 µM; 320,000 compounds, 0.68% hits; Prolyl endopeptidase-like (Homo sapiens), Q4J6C6; recombinant PREPL, fluorescence polarization activity-based probe; in the data active means inhibition above about 43%;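 further: 0% = enzyme with DMSO and 100% = wells lacking enzyme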
UCH37 inh: inhibitors of human UCH37 deubiquitinase, primary screen, biochemical, Ub-AMC cleavage, fluorescence. AID 588478, 2011. purified proteasome/UCH37. 330,000 compounds, 0.33% hits. Ubiquitin carboxyl-terminal hydrolase isozyme L5 (Homo sapiens), Q9Y5K5. inhibition, % (concentration not given with the values);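 active means mean inhibition over replicate wells above about 20%, limit read from the data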;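 further: 0% = compound-free wells with enzyme and 100% = wells lacking proteasome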
Target sequence (Q9Y5K5 whole entry, looked up): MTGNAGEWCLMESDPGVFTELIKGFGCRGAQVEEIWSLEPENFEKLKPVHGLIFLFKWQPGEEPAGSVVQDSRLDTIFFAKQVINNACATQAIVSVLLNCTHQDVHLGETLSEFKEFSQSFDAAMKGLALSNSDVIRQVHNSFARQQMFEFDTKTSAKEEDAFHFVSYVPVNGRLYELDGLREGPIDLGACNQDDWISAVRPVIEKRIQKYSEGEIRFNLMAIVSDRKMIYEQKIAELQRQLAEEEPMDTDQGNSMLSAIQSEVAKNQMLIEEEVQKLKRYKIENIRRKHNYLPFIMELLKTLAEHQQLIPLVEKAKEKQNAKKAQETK
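Material: Human UCH37 enzyme supplied as purified proteasome complex | Schedule: 30 min compound-proteasome preincubation then 25 min substrate reaction, room temperature | Detection: AMC fluorescence from Ub-AMC cleavage, excitation 355 nm, emission 460 nm | Benchmarks: Wells without proteasome as full block, compound-free enzyme plus substrate as uninhibited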
Apaf-1 inh conf: Apaf-1 inhibitors, single-dose retest, confirmation, biochemical, fluorescence, DEVD-Rh110, 20 µM | shares compounds with Apaf-1 inh | reconstituted apoptosome, caspase-3 DEVD-Rh110 fluorescence | inhibition, % at 20 µM | 1,800 compounds, 25% hits;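 active means mean inhibition of at least 40% at 20 µM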;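 further: plate controls were DMSO wells for no effect and DEVD-CHO caspase inhibitor control wells for full effect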
Rh110 quench: Rh110 fluorescence interference by putative Apaf-1 inhibitors, confirmation, artefact control for Apaf-1 inhibitor project, biochemical, 20 µM; shares compounds with Apaf-1 inh; quenched caspase reaction; activation (fluorescence interference), % at 20 µM; 1,800 tested, under 10 active; AID 504615, 2011;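 active means signal rise of 40% or more at 20 µM, treated as a fluorescence artifact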
Fluor interf inh: fluorescence interference of Apaf-1 inhibitor hits, dose response, artefact control for Apaf-1 inhibitor project | fluorescence interference counterscreen, Apaf-1 assay format | AID 588538, 2011 | 460 tested, under 10 active | IC50, µM | shares compounds with Apaf-1 inh; call rule not given here
* marks the source's active call; other numbers are inactive results; i = inactive; x = not tested or not shown. Shown are actives, neighbours in structure and some others; about 1.5% of the full set was active somewhere.

SMILES	Apaf-1 inh	UBC13 inh	PREPL inhibitor	UCH37 inh	Apaf-1 inh conf	Rh110 quench	others
O=C(Nc1ccc(S(=O)(=O)NCc2ccccc2)cc1)c1ccc(Br)o1	-4	7	-14	2	x	x
CCN(C(=O)c1coc(=O)c(Br)c1)c1ccc2c(c1)OCO2	59*	-16	36	-99	18	0
O=C1NC2=C(CCc3ccccc32)C(c2ccccc2)N1 (stereo not drawn)	91*	-21	6	-29	13	0
Cc1ccc(NC(=O)c2ncn(CC(=O)N[C@H](CO)Cc3c[nH]c4ccccc34)n2)cc1C	74*	x	x	-1	7	11
CCn1c(C(C#N)=NO)nc2ccccc21	x	x	x	5	x	x
O=C(NN=Cc1ccc(O)c(O)c1)c1cccc(S(=O)(=O)N2CCCC2)c1	x	x	x	10	x	x
CCCCCc1cc(=O)oc2c(C(CCN3CCCCC3)c3ccc4c(c3)OCO4)c(OC)cc(OC)c12 (stereo not drawn)	66*	13	9	-3	39	18
CCc1ccc(NC2=CC(=O)C(=O)c3ccccc32)cc1	92*	-182	x	20	86*	6	Fluor interf inh=>100
Cc1ccc(S(=O)(=O)/N=C2\C=C(Nc3cccc(C(=O)O)c3)C(=O)c3ccccc32)cc1	94*	-185	32	x	98*	9	Fluor interf inh=>100
CC(=NNc1nnc2c3ccccc3n(C)c2n1)c1ccc(C)o1	x	x	x	10	x	x
O=c1[nH]nc(CNc2ccc(O)cc2)c2ccccc12	94*	-1	41	4	4	0
Cc1ccc(-c2csc(NC(=O)C[n+]3cc(-c4ccccc4)n4c3CCC4)n2)cc1	10	45	-8	5	x	x
NC(=O)C1CCN(C2=C(NS(=O)(=O)c3ccccc3)C(=O)c3ccccc3C2=O)CC1	21	-88	-1	16	x	x
COc1ccc2cc1Oc1ccc(cc1)C[C@H]1c3c(cc4c(c3Oc3cc5c(cc3OC)CCN(C)[C@@H]5C2)OCO4)CCN1C	49*	25	-23	0	18	-6
CC(C)=CCC/C(C)=C/CNC(=O)C[C@H]1C[C@H](C(=O)N2CCOCC2)[C@@]2(C)c3[nH]c4cc(-c5ccco5)ccc4c3CCN2C1=O	44*	x	x	-25	17	3
COc1cccc2c(=O)c3cccc(N)c3[nH]c12	70*	-32	22	-1	2	-4
C(=N\c1c(-c2ccccc2)nc2n1CCS2)/c1ccccc1	41*	-4	2	x	32	6
C#CCOCCOCCOCCNc1nc(N2CCN(C(=O)CCCCCCCCCCNC(=O)Cn3cc(C[C@@H](C)O)nn3)CC2)nc(N2CCN(C(=O)CCCCCCCCCCNC(=O)[C@H](CCCCN)n3cc(CCCC(=O)O)nn3)CC2)n1	28	44	18	4	x	x
CCOc1cccc(CNCCO)c1OCc1ccc(Cl)cc1Cl	13	15	-33	5	x	x
COCCN(Cc1ccccc1)C(=O)c1cccc(S(=O)(=O)N2CCN(c3ccc(F)cc3)CC2)c1	34	1	-50	5	x	x
C=CCOc1ccc(C=NNC(=O)c2c(C)nc3ccc(Cl)cn23)cc1	x	x	x	3	x	x
Oc1c(Br)cc(Br)cc1C=Nc1ccc2[nH]ncc2c1	84*	-3	3	-11	34	7
Oc1cccc2c(NC(=S)Nc3ccc(SC(F)F)cc3)cccc12	53*	-4	12	3	12	0
O=C(NNc1c2ccccc2nc2ccccc12)c1ccc(O)cc1O	12	-149	41	-8	x	x
Cc1[nH]n(-c2ccccc2)c(=O)c1C(=O)c1ccccc1	61*	-51	-7	8	18	10
SMILES	Apaf-1 inh	UBC13 inh	PREPL inhibitor	UCH37 inh	Apaf-1 inh conf	Rh110 quench	others
O=C(C1CCCN(S(=O)(=O)c2cnc[nH]2)C1)N1CCN(Cc2ccccc2)CC1 (stereo not drawn)	40*	-4	-9	8	3	43*
Cc1cc(C(=O)O)ccc1-n1c(C)ccc1C	25	18	5	x	x	x
O=C(c1ccccc1)C1CCN(C(=O)c2cccs2)CC1	0	-8	-4	0	x	x
CC(C)(C)c1[nH]nc2c1C(c1cccnc1)C(C#N)=C(N)O2 (stereo not drawn)	-13	3	-1	3	x	x
COc1cc(-c2c(C#N)c(N)nc3c2CCCC3)ccc1O	1	3	5	-2	x	x
CC(=O)Oc1ccc(/C=C2/C(=O)N(c3ccccc3)N=C2C)cc1	91*	-58	12	x	12	-2
COn1c2c(c3c4nonc4ccc31)CCCC2	47*	-13	8	-18	52*	10
Clc1cccc(NN=Cc2ccncc2)c1	x	x	x	7	x	x
COc1ccccc1N1CCN(C(c2cccs2)C(C)NS(=O)(=O)c2ccccc2)CC1 (stereo not drawn)	55*	1	-7	2	46*	3	Fluor interf inh=>100
COc1cc([N+](=O)[O-])cc(/C=N/NC(=O)C(C)Nc2cccc3ccccc23)c1O (stereo not drawn)	93*	-46	15	x	21	0
CCN(CC)c1ccc(N=Cc2ccc(N(CC)CC)cc2O)cc1	28	-28	21	x	x	x
CSc1ccc(CN(C)C(=O)c2cccc(S(=O)(=O)NCc3ccccc3)c2)cc1	67*	17	1	5	36	5
CN(c1ccccc1)S(=O)(=O)c1cccc(C(=O)NCc2ccccc2CN2CCCC2)c1	52*	11	23	-1	21	6
Cc1cccc(-n2c(N)c(C(=O)NCCN3CCOCC3)c3nc4ccccc4nc32)c1	51*	-7	18	-494	12	3
COCCCNC(=O)c1ccc2c3c(onc13)-c1ccccc1C2=O	80*	-300	1	24*	74*	9	Fluor interf inh=>100
CCCNc1c(F)c(F)c2c(C)c3ccccc3nc2c1F	51*	-25	13	1	33	4
COc1ccc(C(=O)/C=C/C(=O)N(CC(=O)NC2CCCCC2)CC2CCCO2)c(O)c1 (stereo not drawn)	49*	9	3	-2	10	8
CC(=NO)c1ccc(Cl)c(Cl)c1	x	x	x	-1	x	x
COc1cccc(C=NNC(=O)CCc2c(C)n[nH]c2C)c1O	x	x	x	-6	x	x
NC(=NOC(=O)c1cccc([N+](=O)[O-])c1)c1ccccn1	x	x	x	2	x	x
Cn1c(=O)c2c(nc(Br)n2CC=NNC(N)=S)n(C)c1=O	x	x	x	5	x	x
COC(=O)c1ccccc1NC1=C/C(=N\S(=O)(=O)c2ccc(C(=O)O)cc2)c2ccccc2C1=O	95*	-128	22	90*	97*	4	Fluor interf inh=>100

Source: PubChem BioAssay (several laboratories)
